Results on three molecules are retold here after ChEMBL document CHEMBL1122782, “Bulky amine analogues of ketoprofen: potent antiinflammatory agents” (J Med Chem, 1984).

The subject of assay [1] is Rattus norvegicus. Put plainly: The mean increase in paw volume was compared between drug treated groups and placebo to calculate the percent inhibition in rats at 0.02 mmol/kg by carrageenan Edema Assay 0-19. The class given is functional.
Assay [2] has as its system Rattus norvegicus. Put plainly: Ulcerogenicity was measured in stomach during the 3 week adjuvant arthritis test, no of animals with ulcers out of 31 animals tested at 0.03 mM/kg (7.62 mg) was reported. The class given is functional. A digest of the protocol: (§1)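 Male Sprague-Dawley rats (200–230 g) got 0.1 mL of a 0.6% M. butyricum adjuvant suspension in heavy mineral oil into the plantar tissue of one hind paw. Oral gavage dosing started the same day and continued daily for 21 days, in 1% gum tragacanth or corn oil-water emulsion. At the end, rats were killed and the small intestine and stomach were examined for ulcers, reported as animals with ulcers over animals tested.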

For assay [3], the system named is Rattus norvegicus. Put plainly: Antiinflammatory efficacy is measured by the weight gain in rats during the 3 week adjuvant arthritis test at 0.009 mM/kg (2.29 mg). It is filed as functional. A digest of the protocol:
(§2)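 Rats were adjuvant-injected (M. butyricum in mineral oil, one hind paw) or given a mineral-oil placebo. They were dosed by gavage daily for 21 days from the injection day, with vehicle only for both control groups, then weighed at the end. Weight gain % = (treated − adjuvant control)/(negative control − adjuvant control) × 100.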

Assay [4] relates to Rattus norvegicus. Description: Antiinflammatory efficacy is measured by the weight gain in rats during the 3 week adjuvant arthritis test at 0.002 mM/kg (0.51 mg). It is filed as functional. The procedure, abridged:
as §2

The subject of assay [5] is Rattus norvegicus. Description: Antiinflammatory efficacy is measured by the weight gain in rats during the 3 week adjuvant arthritis test at 0.006 mM/kg (0.152 mg). The class given is functional. A digest of the protocol: as §2
Assay [6] relates to Rattus norvegicus. Put plainly: The percent inhibition was calculated from the average differences in hind paw volume between the adjuvant injected controls and the adjuvant-injected medicated rats at 0.08 mmol/kg; 0.009-82. The conditions noted are these: read-out: Inhibition. The class given is functional.
Assay [7] relates to Rattus norvegicus. Put plainly: Antiinflammatory efficacy is measured by the percent inhibition of paw volume during the 3 week adjuvant arthritis test at 0.006 mM/kg ([…]). It is filed as functional. The procedure, abridged: (§3)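 Male Sprague-Dawley rats (200–230 g) were used in groups of eight. Each received 0.1 mL of 0.6% M. butyricum in heavy mineral oil into the plantar tissue of one hind paw. Daily oral gavage in 1% gum tragacanth or corn oil-water emulsion began on the injection day and ran 21 days. Total hind paw volume was measured by mercury displacement, and inhibition was taken versus vehicle-treated adjuvant controls.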

The test system of assay [8] is Rattus norvegicus. Put plainly: Ulcerogenicity was measured in intestine during the 3 week adjuvant arthritis test, no of animals with ulcers out of animals tested at 0.06 mM/kg (15.2 mg) was reported; toxic. It is filed as functional, organism-based. The procedure, abridged:
as §1

Assay [9] relates to Rattus norvegicus. Description: Ulcerogenicity was measured in stomach during the 3 week adjuvant arthritis test, no of animals with ulcers out of 4 animals tested at 0.002 mM/kg (0.51 mg) was reported. The class given is functional. The procedure, abridged:
as §1

For assay [10], the species on record is Rattus norvegicus. Put plainly: Compound was evaluated for highest non-ulcerogenic dose (less than 50% ulcer incidence). It is filed as functional. Particulars: read-out: ED50. A digest of the protocol:
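Taken from the 21-day adjuvant arthritis test in male Sprague-Dawley rats dosed orally each day from the day of adjuvant injection. Small intestines and stomachs were examined for ulceration at the end. The value is the highest dose giving less than 50% ulcer incidence.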

Assay [11] relates to Rattus norvegicus. Put plainly: Ulcerogenicity was measured in intestine during the 3 week adjuvant arthritis test, no of animals with ulcers out of 4 animals tested at 0.002 mM/kg (0.51 mg) was reported. It is filed as functional. The procedure, abridged:
as §1

The test system of assay [12] is Rattus norvegicus. Description: Potency relative to phenylbutazone at 0.006 mM/kg. It is filed as functional. A digest of the protocol: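 21-day adjuvant arthritis in male Sprague-Dawley rats (0.6% M. butyricum in mineral oil, intraplantar), with daily oral gavage from the day of adjuvant injection. Total hind-paw volume was measured by mercury displacement and percent inhibition calculated against adjuvant controls. The ED50 for 50% inhibition of paw volume was expressed relative to phenylbutazone, with 95% confidence limits.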

Assay [13] has as its system Rattus norvegicus. Put plainly: Antiinflammatory efficacy is measured by the percent inhibition of paw volume during the 3 week adjuvant arthritis test at 0.002 mM/kg (0.51 mg). It is filed as functional. A digest of the protocol: as §3
In assay [14] the test system is Rattus norvegicus. Description: Ulcerogenicity was measured in intestine during the 3 week adjuvant arthritis test, no of animals with ulcers out of 31 animals tested at 0.03 mM/kg (7.62 mg) was reported. The class given is functional. A digest of the protocol:
as §1

The test system of assay [15] is Rattus norvegicus. Put plainly: The mean increase in paw volume was compared between drug treated groups and placebo to calculate the percent inhibition in rats at 0.02 mmol/kg by carrageenan Edema Assay; 60-69. The class given is functional.
In assay [16] the test system is Rattus norvegicus. Put plainly: Antiinflammatory efficacy is measured by the percent inhibition of paw volume during the 3 week adjuvant arthritis test at 0.009 mM/kg (2.29 mg). The class given is functional. A digest of the protocol:
as §3

The subject of assay [17] is Rattus norvegicus. Description: Ulcerogenicity was measured in stomach during the 3 week adjuvant arthritis test, no of animals with ulcers out of 24 animals tested at 0.009 mM/kg (2.29 mg) was reported. The class given is functional. A digest of the protocol: as §1
Assay [18] relates to Rattus norvegicus. Description: Ulcerogenicity was measured in intestine during the 3 week adjuvant arthritis test, no of animals with ulcers out of 24 animals tested at 0.009 mM/kg (2.29 mg) was reported. It is filed as functional. A digest of the protocol: as §1
The test system of assay [19] is Rattus norvegicus. Put plainly: The percent inhibition was calculated from the average differences in hind paw volume between the adjuvant injected controls and the adjuvant-injected medicated rats at 0.08 mmol/kg; 60-69. It is filed as functional. The conditions noted are these: Rattus norvegicus.
In assay [20] the test system is Rattus norvegicus. Put plainly: Ulcerogenicity was measured in stomach during the 3 week adjuvant arthritis test, no of animals with ulcers out of 8 animals tested at 0.08 mM/kg (24.7 mg) was reported. The class given is functional. The procedure, abridged: (§4)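 Male Sprague-Dawley rats (200–230 g) were injected in the plantar tissue of one hind paw with 0.1 mL of 0.6% M. butyricum suspension in heavy mineral oil. Daily oral gavage began on the day of adjuvant injection and ran for the 21 days, with drug suspended in 1% gum tragacanth or a corn oil-water emulsion. At the end the rats were sacrificed and the small intestine and stomach were examined for ulcers. Results are given as animals with ulcers/animals tested.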

Assay [21] relates to Rattus norvegicus. Description: Antiinflammatory efficacy is measured by the percent inhibition of paw volume during the 3 week adjuvant arthritis test at 0.08 mM/kg(24.7 mg). It is filed as functional. A digest of the protocol:
as §3

In assay [22] the test system is Rattus norvegicus. Put plainly: Potency relative to phenylbutazone at 0.08 mM/kg. It is filed as functional.
Assay [23] relates to Rattus norvegicus. Put plainly: Ulcerogenicity was measured in intestine during the 3 week adjuvant arthritis test, no of animals with ulcers out of 8 animals tested at 0.16 mM/kg (49.4 mg) was reported. The class given is functional. A digest of the protocol: as §4
The test system of assay [24] is Rattus norvegicus. Description: Ulcerogenicity was measured in intestine during the 3 week adjuvant arthritis test, no of animals with ulcers out of 8 animals tested at 0.08 mM/kg (24.7 mg) was reported. It is filed as functional. The procedure, abridged:
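In the 21-day adjuvant arthritis model, male Sprague-Dawley rats (200–230 g) received an M. butyricum mineral-oil suspension into one hind paw. They were dosed daily by gavage from the day of injection. At the end of the study the rats were killed, and the small intestines were examined for ulcers. Results are given as the number of ulcerated animals over the number tested.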

Assay [25] concerns Rattus norvegicus. Description: Ulcerogenicity was measured in stomach during the 3 week adjuvant arthritis test, no of animals with ulcers out of 8 animals tested at 0.16 mM/kg (49.4 mg) was reported. The class given is functional. A digest of the protocol:
as §4

The test system of assay [26] is Rattus norvegicus. Description: Antiinflammatory efficacy is measured by the weight gain in rats during the 3 week adjuvant arthritis test at 0.08 mM/kg(24.7 mg). It is filed as functional. A digest of the protocol: as §2
In assay [27] the test system is Rattus norvegicus. Put plainly: The mean increase in paw volume was compared between drug treated groups and placebo to calculate the percent inhibition in rats at 0.02 mmol/kg by carrageenan Edema Assay; 30-39. It is filed as functional. Particulars: Rattus norvegicus.

Take `O=C(c1ccccc1)c1cccc(CCN2CCOCC2)c1`: in [1], the inhibition in vivo at 20 µmol/kg was 0%.

On to `CC(C(=O)O)c1cccc(C(=O)c2ccccc2)c1` (stereo not drawn) [KETOPROFEN], for which the Ulcerogenic index in assay [2] is 3; in assay [8] it was “Toxic”; in [9], 0; in [11], 0; in assay [14], 22; in assay [17] it was 6. Further, the Ulcerogenic index in assay [18] worked out at 4. Moreover, the Weight gain is 79% in assay [3], 35% in assay [4] and 21% in [5]. For the same molecule, the inhibition in vivo at 80 µmol/kg in assay [6] is 82%. The Inhibition (usually how much of the control response was suppressed) in [7] is recorded as 31%; in [13], 68%; in assay [16], 82%. Further, the highest non-ulcerogenic dose in assay [10] was 1 µmol/kg. Besides, the Relative potency in assay [12] came out at 32.4%. Also, the inhibition in vivo at 20 µmol/kg in assay [15] is 60%.

As for `CC(CN1CCOCC1)c1cccc(C(=O)c2ccccc2)c1` (stereo not drawn), the inhibition in vivo at 80 µmol/kg in [19] is 80%. Further, the Ulcerogenic index in [20] came out at 0; in [23] it was 3; in assay [24], 1; in assay [25] it was 1. Also, in [21], the Inhibition was 82%. The molecule further had a Relative potency in assay [22] of 8.6%. Besides, the highest non-ulcerogenic dose in assay [10] came out at 8 µmol/kg. For the same molecule, in assay [26], the Weight gain turned out to be 66%. The inhibition in vivo at 20 µmol/kg in assay [27] was 30%.
